Test results reported in ChEMBL document CHEMBL1833841, “Synthesis and biological evaluation of a novel class of isatin analogs as dual inhibitors of tubulin polymerization and Akt pathway” (Bioorg Med Chem, 2011).
pIC50: −log10 of the molar value. Counter-ions that a name gives are not always drawn. Activity calls are given as the source filed them. The calls are words filed in the database; no cut-off is given here.

What was measured:
MCF7 = assay: Cytotoxicity against human MCF7 cells after 48 hrs by MTS assay; format: functional, cell-based; conditions: MCF7, 48 h
Summary of the method: (§1)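 A549, MCF-7 and UACC903 cells grown in DMEM with 10% FBS at 37°C, 5% CO2. 5×10^3 cells/well were left to adhere 24 h, then treated 48 h with compound (DMSO stock diluted in DMEM, 0.5–50 µM). MTS read at 490 nm and normalized to control. Dose-response fitted as sigmoidal, variable slope. Triplicates from at least two independent experiments.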

HT-29 [1] = assay: Cytotoxicity against human HT-29 cells after 48 hrs by MTS assay; format: functional, cell-based; conditions: HT-29, 48 h
Summary of the method: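 HT29 cells maintained in RPMI with 10% FBS. 5×10^3 cells/well were left to adhere 24 h, then exposed 48 h to compound (DMSO stock diluted in DMEM, 0.5–50 µM). MTS absorbance at 490 nm normalized to control. IC50 from sigmoidal variable-slope fit. Triplicates, at least two independent experiments.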

UACC-903 = assay: Cytotoxicity against human UACC903 cells after 48 hrs by MTS assay; format: functional, cell-based; conditions: UACC-903, 48 h; summary of the method: as §1
A549 = assay: Cytotoxicity against human A549 cells after 48 hrs by MTS assay; format: functional, cell-based; conditions: A549, 48 h; summary of the method: as §1
Bos taurus = species: Bos taurus; assay: Inhibition of bovine brain tubulin polymerization at 10 uM after 1 hrs by fluorescence assay
Summary of the method: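 Compound at 10 µM final, DMSO as control. Fluorescence (ex 360, em 440 nm) read every 10 s for 1 h at 37°C, duplicate wells.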

HT-29 [2] = assay: Induction of apoptosis in human HT-29 cells assessed as dead cells at 2.5 uM after 24 hrs by PE annexin V and 7-Aminoactinomycin D staining-based flow cytometry (reference value: 1.33%); format: functional
Summary of the method: (§2)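 HT29 cells (RPMI, 10% FBS) treated with 1.25, 2.5 or 5 μM, or DMSO control, for 24 h at 37 °C. Cells then harvested, washed twice in cold PBS and resuspended at 1×10^6 cells/ml in binding buffer. Stained with PE annexin V and 7-AAD for 15 min at RT in the dark, then analysed by flow cytometry. 7-AAD-positive cells counted as dead.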

HT-29 [3] = assay: Inhibition of AKT expression in human HT-29 cells assessed as total AKT level at 1 uM after 24 hrs by Western blotting; format: functional, cell-based
Summary of the method: (§3)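 HT29 cells treated 24 h with 1 or 2 µM compound or no drug. Lysed in HEPES/NaCl/EDTA/NP40 buffer with phosphatase and protease inhibitors. Protein equalized by Bradford, run on 10% gels, semi-dry transfer to nitrocellulose, blocked in 5% milk. Pan-Akt or phospho-Akt rabbit polyclonal primaries overnight at 4°C, HRP secondaries, chemiluminescence. β-actin loading control.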

HT-29 [4] = assay: Induction of apoptosis in human HT-29 cells assessed as dead cells at 1.25 uM after 24 hrs by PE annexin V and 7-Aminoactinomycin D staining-based flow cytometry (reference value: 1.33%); format: functional; summary of the method: as §2
HT-29 [5] = assay: Induction of apoptosis in human HT-29 cells assessed as early apoptotic cells at 2.5 uM after 24 hrs by PE annexin V and 7-Aminoactinomycin D staining-based flow cytometry (reference value: 1.37%); format: functional
Summary of the method: (§4)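 HT29 cells were treated with 1.25–5.0 µM compound or DMSO for 24 h at 37°C, harvested by low-speed centrifugation and washed twice in cold PBS. They were resuspended in binding buffer at 1×10^6 cells/ml, stained with PE annexin V and 7-AAD for 15 min at RT in the dark, and quantified by flow cytometry.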

HT-29 [6] = assay: Induction of apoptosis in human HT-29 cells assessed as viable cells at 1.25 uM after 24 hrs by PE annexin V and 7-Aminoactinomycin D staining-based flow cytometry (reference value: 93.2%); format: functional; conditions: HT-29, 24 h, read-out: Activity; summary of the method: as §4
HT-29 [7] = assay: Induction of apoptosis in human HT-29 cells assessed as early apoptotic cells at 1.25 uM after 24 hrs by PE annexin V and 7-Aminoactinomycin D staining-based flow cytometry (reference value: 1.37%); format: functional; summary of the method: as §4
HT-29 [8] = assay: Induction of apoptosis in human HT-29 cells after 24 hrs by PE annexin V and 7-Aminoactinomycin D staining-based flow cytometry; format: functional, cell-based; summary of the method: as §4
HT-29 [9] = assay: Induction of apoptosis in human HT-29 cells assessed as increase in caspase 3/7 activation after 24 hrs by fluorescence spectrophotometry; format: functional, cell-based
Summary of the method: (§5)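 HT29 cells seeded at 1×10^4/well and grown 24 h, then treated 24 h with 1.25–5 µM compound or DMSO. Equal volume of Apo-ONE caspase-3/7 reagent added, shaken 30 s, incubated 2 h at RT. Cleaved-substrate fluorescence read at ex 498/em 521 nm, expressed relative to DMSO cells. Means ± SD, triplicate, one representative experiment.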

HT-29 [10] = assay: Induction of apoptosis in human HT-29 cells at 2.5 uM after 24 hrs by PE annexin V and 7-Aminoactinomycin D staining-based flow cytometry; format: functional; summary of the method: as §2
HT-29 [11] = assay: Induction of apoptosis in human HT-29 cells assessed as early apoptotic cells at 5 uM after 24 hrs by PE annexin V and 7-Aminoactinomycin D staining-based flow cytometry (reference value: 1.37%); format: functional; summary of the method: as §4
HT-29 [12] = assay: Inhibition of AKT expression in human HT-29 cells assessed as total AKT level at 2 uM after 24 hrs by Western blotting; format: functional, cell-based; summary of the method: as §3
MEF = assay: Cytotoxicity against mouse MEF cells after 48 hrs by MTS assay; format: cell-based
Summary of the method: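 Mouse embryonic fibroblasts exposed to compound for 48 h; viability then read by MTS colorimetric assay. IC50 derived from the viability data.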

HT-29 [13] = assay: Induction of apoptosis in human HT-29 cells assessed as viable cells at 5 uM after 24 hrs by PE annexin V and 7-Aminoactinomycin D staining-based flow cytometry (reference value: 93.2%); format: functional; conditions: HT-29, 24 h, read-out: Activity; summary of the method: as §4
HT-29 [14] = assay: Induction of apoptosis in human HT-29 cells assessed as viable cells at 2.5 uM after 24 hrs by PE annexin V and 7-Aminoactinomycin D staining-based flow cytometry (reference value: 93.2%); format: functional; conditions: HT-29, 24 h, read-out: Activity; summary of the method: as §4
[15] = target: RAC-alpha serine/threonine-protein kinase (Homo sapiens) (UniProt P31749); assay: Inhibition of AKT phosphorylation in human HT-29 cells assessed as p-AKT level at 2 uM after 24 hrs by Western blotting; format: cell-based; summary of the method: as §3
HT-29 [16] = assay: Induction of apoptosis in human HT-29 cells assessed as late apoptosis or necrotic cells at 5 uM after 24 hrs by PE annexin V and 7-Aminoactinomycin D staining-based flow cytometry (reference value: 4.1%); format: functional; summary of the method: as §4
HT-29 [17] = assay: Induction of apoptosis in human HT-29 cells assessed as increase in caspase 3/7 activation after 24 hrs by fluorescence spectrophotometry relative to control; format: functional; design: concentration or dose not given beside the values; summary of the method: as §5
HT-29 [18] = assay: Induction of apoptosis in human HT-29 cells assessed as DNA fragmentation at 5 uM after 48 hrs by TUNEL assay; format: functional, cell-based
Summary of the method: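 1×10^5 HT29 cells/well grown 24 h in 10% serum medium, then exposed to 5 µM compound. Fragmented DNA stained with ApopTag Red in situ kit, Hoechst nuclear counterstain. Red TUNEL-positive versus blue total nuclei scored by fluorescence microscopy.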

HT-29 [19] = assay: Induction of apoptosis in human HT-29 cells assessed as late apoptosis or necrotic cells at 1.25 uM after 24 hrs by PE annexin V and 7-Aminoactinomycin D staining-based flow cytometry (reference value: 4.1%); format: functional; summary of the method: as §4
[20] = target: RAC-alpha serine/threonine-protein kinase (Homo sapiens) (UniProt P31749); assay: Inhibition of AKT phosphorylation in human HT-29 cells assessed as p-AKT level at 1 uM after 24 hrs by Western blotting; format: cell-based; summary of the method: as §3
HT-29 [21] = assay: Induction of apoptosis in human HT-29 cells at 1.25 uM after 24 hrs by PE annexin V and 7-Aminoactinomycin D staining-based flow cytometry; format: functional; summary of the method: as §2
HT-29 [22] = assay: Induction of apoptosis in human HT-29 cells assessed as dead cells at 5 uM after 24 hrs by PE annexin V and 7-Aminoactinomycin D staining-based flow cytometry (reference value: 1.33%); format: functional; summary of the method: as §2
HT-29 [23] = assay: Induction of apoptosis in human HT-29 cells at 5 uM after 24 hrs by PE annexin V and 7-Aminoactinomycin D staining-based flow cytometry (reference value: 6.8%); format: functional; summary of the method: as §2
HT-29 [24] = assay: Induction of apoptosis in human HT-29 cells assessed as late apoptosis or necrotic cells at 2.5 uM after 24 hrs by PE annexin V and 7-Aminoactinomycin D staining-based flow cytometry (reference value: 4.1%); format: functional; summary of the method: as §4

RAC-alpha serine/threonine-protein kinase (Homo sapiens), sequence (P31749 whole entry): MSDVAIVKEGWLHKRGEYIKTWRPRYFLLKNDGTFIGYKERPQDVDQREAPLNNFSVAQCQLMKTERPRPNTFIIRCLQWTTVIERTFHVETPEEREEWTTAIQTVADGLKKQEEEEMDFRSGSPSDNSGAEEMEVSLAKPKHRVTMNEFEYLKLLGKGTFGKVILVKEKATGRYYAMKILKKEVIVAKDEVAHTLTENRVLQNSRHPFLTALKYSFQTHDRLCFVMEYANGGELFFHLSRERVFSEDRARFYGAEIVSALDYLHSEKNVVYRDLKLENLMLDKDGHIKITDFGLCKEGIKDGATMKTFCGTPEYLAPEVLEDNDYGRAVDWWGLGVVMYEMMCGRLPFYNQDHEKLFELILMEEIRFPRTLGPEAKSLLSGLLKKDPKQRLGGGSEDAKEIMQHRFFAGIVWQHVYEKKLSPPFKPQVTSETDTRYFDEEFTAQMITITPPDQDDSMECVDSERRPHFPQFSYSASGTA

`N#CSCCCN1C(=O)C(=O)c2cc(Br)cc(Br)c21` gave a pIC50 (MCF7) of 5.01, a pIC50 (HT-29 [1]) of 5.49 and a pIC50 (UACC-903) of 5.54. It also gave a pIC50 (A549) of 5.45.
`CC[C@]1(O)C[C@@H]2CN(CCc3c([nH]c4ccccc34)[C@@](C(=O)OC)(c3cc4c(cc3OC)N(C)[C@H]3[C@@](O)(C(=O)OC)[C@H](OC(C)=O)[C@]5(CC)C=CCN6CC[C@]43[C@@H]65)C2)C1` [VINBLASTINE SULFATE] showed an inhibition (Bos taurus) of 66%, a pIC50 (HT-29 [1]) of 6.26 and a pIC50 (UACC-903) of 5.78.
In the case of `O=C1C(=O)N(CCCN=C=S)c2c(Br)cc(Br)cc21`, the pIC50 (MCF7) was 5.05, the Activity (HT-29 [2]) was 2.9% and the inhibition (HT-29 [3]) was “inactive”. The Activity (HT-29 [4]) was 1.92%, the Activity (HT-29 [5]) was 6.93% and the viability at 1.25 µM (HT-29 [6]) was 91.5%. For the same molecule, the inhibition (Bos taurus) was 62%, the Activity (HT-29 [7]) was 2.83% and the Activity (HT-29 [8]) was “Dose-dependent effect”. For the same molecule, the Activity (HT-29 [9]) was “Dose-dependent effect”, the Activity (HT-29 [10]) was 21.23% and the Activity (HT-29 [11]) was 4.78%. The inhibition (HT-29 [12]) was “Active”, the pIC50 (MEF) was under 4.70 and the viability at 5 µM (HT-29 [13]) was 38.5%. For the same molecule, the pIC50 (HT-29 [1]) was 5.81, the viability at 2.5 µM (HT-29 [14]) was 78.8% and the inhibition [15] was “Active”. The Activity (HT-29 [16]) was 48.5%, the “fold change (FC)” value (HT-29 [17]) was 16 and the Activity (HT-29 [18]) was “Active”. The Activity (HT-29 [19]) was 3.79%, the inhibition [20] was “inactive” and the Activity (HT-29 [21]) was 8.54%. The Activity (HT-29 [22]) was 8.22%, the Activity (HT-29 [23]) was 61.5% and the Activity (HT-29 [24]) was 11.4%. The pIC50 (UACC-903) was 5.36 and the pIC50 (A549) was 5.67.
With `CC(=O)O[C@H]1C(=O)[C@@]2(C)[C@H]([C@H](OC(=O)c3ccccc3)[C@]3(O)C[C@H](OC(=O)[C@H](O)[C@@H](NC(=O)c4ccccc4)c4ccccc4)C(C)=C1C3(C)C)[C@]1(OC(C)=O)CO[C@@H]1C[C@@H]2O` the inhibition (Bos taurus) was “inactive”.
`O=C1C(=O)N(Cc2ccc(CBr)cc2)c2c(Br)cc(Br)cc21` gave a pIC50 (MCF7) of 4.56, a pIC50 (HT-29 [1]) of 5.29 and a pIC50 (UACC-903) of 5.58. For the same molecule, the pIC50 (A549) was 5.10.
Molecule `N#C[Se]CCCN1C(=O)C(=O)c2cc(Br)cc(Br)c21` has a pIC50 (MCF7) of 5.78, an Activity (HT-29 [2]) of 1.92% and an Activity (HT-29 [4]) of 1.53%. For the same molecule, the Activity (HT-29 [5]) was 2.25%, the viability at 1.25 µM (HT-29 [6]) was 92.1% and the inhibition (Bos taurus) was 63%. The Activity (HT-29 [7]) was 1.94%, the Activity (HT-29 [8]) was “Dose-dependent effect” and the Activity (HT-29 [9]) was “Dose-dependent effect”. The Activity (HT-29 [10]) was 10.44%, the Activity (HT-29 [11]) was 48.6% and the viability at 5 µM (HT-29 [13]) was 43.8%. The pIC50 (HT-29 [1]) was 5.50, the viability at 2.5 µM (HT-29 [14]) was 89.6% and the Activity (HT-29 [16]) was 5.79%. For the same molecule, the “fold change (FC)” value (HT-29 [17]) was 16, the Activity (HT-29 [19]) was 4.45% and the Activity (HT-29 [21]) was 7.92%. For the same molecule, the Activity (HT-29 [22]) was 1.89%, the Activity (HT-29 [23]) was 56.28% and the Activity (HT-29 [24]) was 6.27%. It also gave a pIC50 (UACC-903) of 4.66 and a pIC50 (A549) of 5.46.
`O=C1C(=O)N(CCCCCl)c2c(Br)cc(Br)cc21` showed a pIC50 (MCF7) of 4.83, a pIC50 (HT-29 [1]) of 5.60 and a pIC50 (UACC-903) of 5.43. It also gave a pIC50 (A549) of 5.42.
